Results as given in PMC5820137 (Neuropharmacology, 2017).

Tests used:
SH-SY5Y cells [1] = assay: MTS-based cell survival assay; parameters: species or system human
Cav2 VGCCs = conditions: cited from earlier work
cdk = conditions: cited from earlier work
Cav2.1 VGCC = assay: Whole-cell perforated patch clamp of Cav2.1 current; type: cell-based
cdk2 = cdk2 (Homo sapiens, UniProt P24941); assay: kinaseseeker kinase assay; type: binding; conditions: 2 μM
Outline: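 Cell-free luminescent probe-displacement binding assay in rabbit reticulocyte lysate. Compound (2 μM) or DMSO control was incubated 30 min at room temperature, then 1 h with a kinase-specific probe. Luminescence was read, and values expressed as percent kinase activity remaining.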

cdk5 = cdk5 (Homo sapiens, UniProt Q00535); assay: kinaseseeker kinase assay; type: binding; conditions: 2 μM
Chain of cdk5 (Q00535 whole entry, species assumed): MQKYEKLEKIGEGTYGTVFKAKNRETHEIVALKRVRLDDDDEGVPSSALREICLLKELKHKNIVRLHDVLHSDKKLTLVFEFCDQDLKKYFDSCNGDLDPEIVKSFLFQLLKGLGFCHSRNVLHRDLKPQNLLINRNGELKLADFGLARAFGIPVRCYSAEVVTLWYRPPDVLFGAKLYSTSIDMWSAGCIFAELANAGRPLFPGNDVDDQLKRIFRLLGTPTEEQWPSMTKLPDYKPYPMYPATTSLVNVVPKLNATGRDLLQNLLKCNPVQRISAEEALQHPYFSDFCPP

[2] = tested on: rectifying outward current in HEK293 cells; assay: Contaminating rectifying outward current during voltage steps in patch clamp; type: cell-based; conditions: 50 μM; mean ± SEM, n = 7; across all voltages tested
SH-SY5Y cells [3] = conditions: ref Tarr et al., 2014; cited from earlier work
[4] = ref Liang et al., 2012, Tarr et al., 2013

CC[C@H](CO)Nc1nc(NCc2ccccc2)c2ncn(C(C)C)c2n1 [(R)-roscovitine, reference compound]
Concentrations giving a significant decrease in cell survival (SH-SY5Y cells [1]; 24 h exposure): ≥ 10 µM

CC[C@@H](CO)Nc1nc(NCc2ccccc2)c2ncn(C(C)C)c2n1 [(S)-roscovitine]
Concentration needed for VGCC agonist activity (Cav2 VGCCs; ref Buraei and Elmslie, 2008): above 500 μM
Lower affinity than (R)-roscovitine (VGCC agonist activity) (Cav2 VGCCs; ref Buraei and Elmslie, 2008): 20 fold
Potency as cdk inhibitor, less than (R)-roscovitine (cdk; ref De Azevedo et al., 1997): 2 fold

CCCn1cnc2c(NCc3ccc(C)s3)nc(N[C@H](CC)CO)nc21 [GV-58]
Depolarization time to 50% of maximal effects on tail current integral (Cav2.1 VGCC; 50 μM continuously present, steps to +20 mV of 1–100 msec): 2 to 4 ms
Shift of voltage-dependence of activation curves (peak tail current) (Cav2.1 VGCC; 50 μM, 20 msec steps from −100 mV): did not show any shift
Shift to the left of IV plots (peak current during step) (Cav2.1 VGCC; 50 μM, 20 msec steps from −100 mV, ascribed to contaminating outward current): ~10 mV
Tail current decay (slow deactivation) time constant (Cav2.1 VGCC; 50 μM, tail current at −60 mV after 200 msec step to +60 mV): 9.16 ± 0.706 ms
Reduction of cdk2 activity (cdk2): 0–15%
Reduction of cdk5 activity (cdk5): 10–20%
Effect on cell survival at 50 μM (SH-SY5Y cells [1]; 50 μM, 24 h): no significant effects on cell survival
Effect on cell survival (SH-SY5Y cells [1]; 24 h exposure, 0.1–100 μM, normalized to vehicle): little or no effect on cell survival, even up to 100 μM
Increase in rectifying current amplitude [2]: 70 ± 10%
Decrease in cell survival at 100 μM (SH-SY5Y cells [3]): 8%
Higher potency and efficacy for Cav2 VGCCs than (R)-roscovitine (Cav2 VGCCs; [4]): 4 fold
Reduction in cdk activity versus the parent molecule (R)-roscovitine (cdk; [4]): greater than 20 fold
